HCV NS3 hel inh = inhibitors of HCV NS3 helicase, primary screen, biochemical, Cy5 molecular beacon fluorescence; NS3 helicase DNA unwinding; inhibition, % at 10.9 µM; hit rate 0.56% among 290,000; AID 1800, 2009;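 active means inhibition above the mean of all tested compounds plus 3 SD, set per campaign, cut at about 35% in these data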;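 further: 0% = DMSO wells and 100% = thioflavine S control wells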
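Material: hepatitis C virus NS3 helicase domain fragment enzyme; measured by: Cy5 fluorescence, 0 and 60 min reads; control set: DMSO and thioflavine S; incubation: 60 min unwinding reaction at 25 °C after ATP addition; read-out basis: % inhibition from 60/0 min fluorescence ratio, DMSO 0%, thioflavine S 100%; repeats: singlicate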
FID counter = compounds displacing fluorescent DNA intercalator, primary screen, artefact control for HCV NS3 helicase inhibitor project, biochemical, FID fluorescence | DNA fluorescent intercalator displacement | inhibition, % at 7.9 µM | hit rate 0.17% among 290,000 | AID 1845, 2009; in the data active means inhibition above about 37%;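 further: 0% = vehicle and 100% = reference compound; higher means more ethidium bromide displaced from hairpin DNA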
VIM-2 inh = VIM-2 metallo-beta-lactamase inhibitors, primary screen, biochemical, epi-absorbance readout, Pseudomonas aeruginosa enzyme | hit rate 0.89% among 290,000 | inhibition, % at 5.6 µM | purified VIM-2, nitrocefin hydrolysis, epi-absorbance fluorescence;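 active means inhibition above the mean of all tested compounds plus 3 SD, cutoff set per screening run, cut at about 7.5% in these data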;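 further: red hydrolysis product quenches plate fluorescence so inhibitors raise well fluorescence; 0% = enzyme with DMSO and 100% = DMSO without enzyme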
IMP-1 inh = IMP-1 metallo-beta-lactamase inhibitors, primary screen, biochemical, epi-absorbance readout, Pseudomonas aeruginosa enzyme. inhibition, % at 5.6 µM. AID 1556, 2009. metallo-beta-lactamase IMP-1 (Pseudomonas aeruginosa). purified IMP-1, nitrocefin hydrolysis, epi-absorbance fluorescence. hit rate 0.45% among 290,000;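 active means inhibition above the mean plus 3 SD of all compounds in the same screening run, cut at about 4.5% in these data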;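 further: 0% = IMP-1 with DMSO and 100% = DMSO wells lacking enzyme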
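System: purified IMP-1 / Input: IMP-1 dispensed at 0.2 nM / Medium: 50 mM HEPES pH 7.1, 50 µM ZnSO4, 0.05% Brij 35 / Timing: 15 min enzyme–compound preincubation, then 25 min nitrocefin reaction, 25 °C / Technique: plate fluorescence quenching by hydrolysis product, ex 480/em 530 nm / Repeats: singlicate testing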
UBC9 SUMO inh = inhibitors of in vitro SUMOylation cascade, primary screen, biochemical, HTRF, uHTS | SUMO-conjugating enzyme UBC9 (Homo sapiens), P63279 | HTRF SUMOylation assay, SAE1/SAE2 + UBC9 | inhibition, % at 35 µM | hit rate 0.36% among 290,000 | AID 2006, 2009; in the data active means inhibition above about 50%, passing the limit was not always enough; inconclusive means no clear call, values can overlap the other calls
Target sequence (P63279 whole entry, looked up): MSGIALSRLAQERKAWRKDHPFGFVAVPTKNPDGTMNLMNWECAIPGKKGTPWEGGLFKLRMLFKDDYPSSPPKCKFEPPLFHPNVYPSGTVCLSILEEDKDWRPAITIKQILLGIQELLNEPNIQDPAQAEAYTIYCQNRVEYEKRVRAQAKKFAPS
An asterisk follows results filed as active; u = inconclusive; x = not tested or not shown. Shown are actives, neighbours in structure and some others; about 2.1% of the full set was active somewhere.

SMILES	HCV NS3 hel inh	FID counter	VIM-2 inh	IMP-1 inh	UBC9 SUMO inh
COc1cccc(NC(=O)Nc2nnc(-c3ccccc3SCc3ccccc3)s2)c1	-6	4	0	1	55*
COc1ccc(Oc2coc3cc(O)ccc3c2=O)cc1	2	-5	-1	25*	32
Cc1ccc(C2NC(c3ccc(C)cc3)C(C)C(=O)C2C)cc1 (stereo not given)	15	-8	-4	-4	-9
COc1ccc(C2(C)NC(=O)N(CC(=O)Nc3ccc(C)cc3Br)C2=O)cc1OC (stereo not given)	-8	-23	0	-1	-9
CCn1c2nc(SCCN3CCOCC3)nnc2c2cc(C)cc(C)c21	9	-26	12*	-4	1
COc1cccc(-c2cc(C(F)(F)F)nc(-n3cncn3)n2)c1	7	-10	8.7*	-4	20
CCCNC(=O)c1ccc2c(=O)c(O)c(-c3ccc(C)cc3)[nH]c2c1	x	x	x	x	42
Cc1c(-n2c(SCC(=O)O)nnc2-c2ccccc2Br)c(=O)n(-c2ccccc2)n1C	-4	-17	12*	-3	18
Cc1ccc2c(c1)c1ncnc(N3CCC4(CC3)OCCO4)c1n2C	0	-32	7	-4	28
Cc1cc(C)n2c(=S)[nH]nc2n1	6	-2	11*	-3	19
C(=N\N(c1ccccc1)c1ccccc1)/c1ccc(N2CCOCC2)s1	10	-9	-7	-2	10
CCc1nnc(N2CCN(c3ncnc4c3oc3ccccc34)CC2)s1	4	-28	12*	-1	20
COc1ccc(Cl)cc1Nc1cc(C)nc2nc(C)nn12	1	-6	10.0*	-3	-10
CCCCCCn1c(=O)[nH]c2nc3cc(N)c(C)cc3nc2c1=O	45*	-4	6	4	24
Cc1ccc(-n2nc3c(N4CCC(C(=O)NCCc5ccccc5C)CC4)nnc(C)c3c2C)cc1	-93	37*	-1	-3	-10
O=C(COC(=O)c1ccc(S(=O)(=O)Nc2ccccc2)cc1)NCCC1=CCCCC1	-24	-22	-1	-2	-15
CCCCC(C(=O)NC(C)(C)C)N(Cc1ccccc1Cl)C(=O)c1snc(C(N)=O)c1N (stereo not given)	-3	-28	-3	-3	-11
O=c1cc(CN2CCN(c3ccccc3F)CC2)c2cc3c(cc2o1)CCCC3	0	1	-3	-2	6
CCC(C)(C)NC(=O)C(c1ccccc1)N(Cc1cccs1)C(=O)Cn1nnc2ccccc21 (stereo not given)	1	-26	0	-1	x
Cc1c(OC(C(=O)O)c2ccccc2)ccc2c3c(c(=O)oc12)CCC3 (stereo not given)	7	-21	7.7*	-2	0
CCCCCc1ccc(OCCCC[n+]2ccccc2)c(CCCCC)c1	-52	23	-2	0	14
CCOc1ccc(NC(=O)COC(=O)C2C3CC4OC(=O)C2C4C3)cc1 (stereo not given)	0	-9	-1	0	-3
Cc1oc2cc(O)ccc2c(=O)c1Oc1ccc(F)cc1	-8	-7	-1	-6	34
O=C(O)C/C(=C\c1cc2c(cc1Br)OCO2)c1nc2ccccc2s1	17	-26	8.8*	-4	15
COc1ccc(-c2[nH]ncc2CN(CCO)Cc2cccs2)c(F)c1	-2	-3	-2	-3	8
SMILES	HCV NS3 hel inh	FID counter	VIM-2 inh	IMP-1 inh	UBC9 SUMO inh
COc1ccc(-c2cc(OC(=O)c3ccc(F)cc3)c3c(C)oc(C)c3c(=O)c2)cc1	28	-23	-2	4.9*	-15
O=C(NCCCn1ccnc1)C(=O)NCC1OCCN1S(=O)(=O)c1ccc(Br)cc1 (stereo not given)	-1	15	-1	7.0*	12
Cc1ccc(NC(=O)c2ccc(=O)n(CC(=O)Nc3c(C)cc(C)cc3C)n2)cc1	22	-37	-2	1	x
Cn1c(-c2ccc(Br)o2)nc2cc(Br)ccc21	6	-6	8.0*	-1	-4
Cc1ccc(NC(=O)c2[nH]cnc2C(=O)NN)cc1	-8	-6	-2	-2	-23
CN(Cc1nccn1C)C(=O)c1cc(COc2ccc3ncccc3c2)on1	-4	-2	10.0*	-3	21
CCOC(=O)C1CCCN(C2=C(NS(=O)(=O)c3ccc(Br)cc3)C(=O)c3ccccc3C2=O)C1 (stereo not given)	2	-3	8.2*	1	34
Cc1cc(C)c2c(CN3CCN(Cc4ccccc4)CC3)cc(=O)oc2c1C	-56	7	9.8*	-1	-13
COC(=O)/C=C1/S/C(=N/NC(=O)c2ccc(Cl)cc2Cl)NC1=O	21	-12	-5	-2	19
O=C(CN1CCCCCC1)Nc1cc(C(F)(F)F)ccc1Cl	4	-2	0	-2	-6
Cc1nc(S(=O)(=O)c2ccc(Cl)cc2)c(N(C)C)o1	11	-1	-2	-3	-4
COc1ccccc1NC(=O)Cc1cccc2ccccc12	2	-15	2	1	14
Cc1ccc(S(=O)(=O)NCc2ccc(C(=O)N3CCN(c4ccc([N+](=O)[O-])cc4)CC3)cc2)cc1	-3	-36	2	-3	3
O=C(Nc1ccc(S(=O)(=O)Nc2ncccn2)cc1)C1CC(=O)N(c2ccc(Cl)cc2)C1 (stereo not given)	3	-22	-3	-3	7
COc1ccc(-n2nc3c(N4CCC(C(=O)NCCc5ccccc5C)CC4)nnc(C)c3c2C)cc1	-41	8	-2	-3	17
CCN(CC)CCOc1ccc2c(c1)C(=NO)c1cc(OCCN(CC)CC)ccc1-2	28	90*	4	-3	19
CC[C@@H](C)[C@H](NC(=O)Cc1c(C)c2cc3c(C)coc3c(C)c2oc1=O)C(=O)O	17	-28	2	-4	26
COCCn1c(N)c(C(=O)NCC2CCCO2)c2nc3ccccc3nc21 (stereo not given)	15	-14	0	-4	91*
O=[N+]([O-])c1ccc2c(c1)N([O-])C1(CCCCC1)[N+]2=O	27	-8	-4	-3	54*
CCC1CCCCN1CCCNC(=O)c1ccc2c(c1)N(Cc1ccc(F)cc1)C(=O)c1ccccc1S2=O (stereo not given)	-34	33	1	0	14
Cc1ccnc(SCC(=O)c2cc3ccccc3o2)n1	-3	6	1	1	20
Fc1ccccc1CSc1nncn1NCc1cccs1	-1	-12	-3	4.8*	-5

Screening results from PubChem BioAssay.
